# Data: ChEMBL document CHEMBL1154352, “Toll-like receptor 7 selective synthetic oligoribonucleotide agonists: synthesis and structure-activity relationship studies” (J Med Chem, 2009)
# The source made the active and inactive calls. The rule behind the calls is not given here.
# Legend:
# [1] = Metabolic stability in human serum assessed as full length product remaining after 10 mins by HPLC; format: ADME, cell-free; conditions: read-out: Stability
# Summary of the method: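 About 0.5 A260 units compound in 1% human serum in PBS, 37 °C; aliquot taken at 10 min, analysed by anion-exchange HPLC for percent intact full-length product.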
# [2] = molecular target: T1, Toll-like receptor 8 (Homo sapiens) (UniProt Q9NR97); experiment: Activation of human TLR8 expressed in HEK293XL assessed as fold induction of NF-kappaB activity at 50 ug/ml after 18 hrs by reporter gene assay relative to control
# T1 sequence (whole entry): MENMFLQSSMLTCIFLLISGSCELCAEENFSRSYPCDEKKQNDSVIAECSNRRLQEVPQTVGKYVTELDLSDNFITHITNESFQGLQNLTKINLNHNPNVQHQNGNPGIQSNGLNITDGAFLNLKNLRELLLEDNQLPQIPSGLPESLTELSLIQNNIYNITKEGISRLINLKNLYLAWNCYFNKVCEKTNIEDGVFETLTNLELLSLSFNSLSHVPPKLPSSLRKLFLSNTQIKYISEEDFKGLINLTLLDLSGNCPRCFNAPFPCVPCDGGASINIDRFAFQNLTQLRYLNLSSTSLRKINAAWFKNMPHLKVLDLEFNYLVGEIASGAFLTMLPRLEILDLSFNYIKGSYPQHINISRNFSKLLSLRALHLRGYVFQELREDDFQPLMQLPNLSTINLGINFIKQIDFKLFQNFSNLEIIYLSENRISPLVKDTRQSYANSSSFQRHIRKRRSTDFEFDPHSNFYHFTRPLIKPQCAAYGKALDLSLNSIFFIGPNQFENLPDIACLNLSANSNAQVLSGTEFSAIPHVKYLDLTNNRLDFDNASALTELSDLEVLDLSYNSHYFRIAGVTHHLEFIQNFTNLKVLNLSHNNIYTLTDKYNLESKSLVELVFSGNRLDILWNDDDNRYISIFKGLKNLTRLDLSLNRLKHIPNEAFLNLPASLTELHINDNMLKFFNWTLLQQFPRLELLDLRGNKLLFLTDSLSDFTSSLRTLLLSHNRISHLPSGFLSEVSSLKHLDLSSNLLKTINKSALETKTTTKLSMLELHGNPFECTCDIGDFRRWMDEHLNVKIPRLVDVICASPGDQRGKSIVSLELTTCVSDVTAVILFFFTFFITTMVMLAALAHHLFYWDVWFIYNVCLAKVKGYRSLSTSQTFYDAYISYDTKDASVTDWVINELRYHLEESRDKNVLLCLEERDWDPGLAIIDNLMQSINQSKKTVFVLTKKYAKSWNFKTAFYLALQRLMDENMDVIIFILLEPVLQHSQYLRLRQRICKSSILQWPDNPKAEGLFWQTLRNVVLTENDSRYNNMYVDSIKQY
# Summary of the method: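 HEK293 cells stably expressing human TLR7 or TLR8, transiently transfected with SEAP reporter plasmid; medium replaced, SIMRA compounds added, 18 h incubation. Supernatant SEAP measured by QuantiBlue; expressed as fold increase in NF-κB activity over PBS control. Tabulated data at 50 μg/mL, representative of three independent experiments.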
# Homo sapiens [3] = species: Homo sapiens; experiment: Immunostimulatory activity in human pDC assessed as induction of IFNalpha at 100 ug/ml after 24 hrs; format: functional
# Summary of the method: (§1)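 Human pDCs plated at 1 × 10^6 cells/mL; compounds in PBS added, 37 °C for 24 h; supernatant cytokines/chemokines by human Luminex multiplex kit.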
# PBMC [4] = experiment: Immunomodulatory activity in human PBMC assessed as induction of IFNalpha after 24 hrs; format: functional, cell-based
# Summary of the method: (§2)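 Human PBMCs plated at 5 × 10^6 cells/mL; compounds dissolved in PBS added at various concentrations, 37 °C for 24 h. Supernatant cytokines/chemokines quantified with human Luminex multiplex kit.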
# PBMC [5] = experiment: Immunomodulatory activity in human PBMC assessed as induction of TNFalpha after 24 hrs; format: functional, cell-based; summary of the method: as §2
# PBMC [6] = experiment: Immunomodulatory activity in human PBMC assessed as induction of IL6 after 24 hrs; format: functional, cell-based; summary of the method: as §2
# PBMC [7] = experiment: Immunomodulatory activity in human PBMC assessed as induction of MIP1alpha after 24 hrs; format: functional, cell-based; summary of the method: as §2
# PBMC [8] = experiment: Immunomodulatory activity in human PBMC assessed as induction of IL10 after 24 hrs; format: functional, cell-based; summary of the method: as §2
# PBMC [9] = experiment: Immunomodulatory activity in human PBMC assessed as induction of MCP1 after 24 hrs; format: functional, cell-based; summary of the method: as §2
# PBMC [10] = experiment: Immunomodulatory activity in human PBMC assessed as induction of IL12 at 50 ug/ml after 24 hrs; format: functional, cell-based; summary of the method: as §2
# PBMC [11] = experiment: Immunomodulatory activity in human PBMC assessed as induction of TNFalpha at 50 ug/ml after 24 hrs; format: functional, cell-based; summary of the method: as §2
# PBMC [12] = experiment: Immunomodulatory activity in human PBMC assessed as induction of IFNalpha at 50 ug/ml after 24 hrs; format: functional, cell-based; summary of the method: as §2
# PBMC [13] = experiment: Immunomodulatory activity in human PBMC assessed as induction of MIP1alpha at 50 ug/ml after 24 hrs; format: functional, cell-based; summary of the method: as §2
# PBMC [14] = experiment: Immunomodulatory activity in human PBMC assessed as induction of MIP1beta at 50 ug/ml after 24 hrs; format: functional, cell-based; summary of the method: as §2
# PBMC [15] = experiment: Immunomodulatory activity in human PBMC assessed as induction of IP10 at 50 ug/ml after 24 hrs; format: functional, cell-based; summary of the method: as §2
# PBMC [16] = experiment: Immunomodulatory activity in human PBMC assessed as induction of MCP1 at 50 ug/ml after 24 hrs; format: functional, cell-based; summary of the method: as §2
# PBMC [17] = experiment: Immunomodulatory activity in human PBMC assessed as induction of IL6 at 50 ug/ml after 24 hrs; format: functional, cell-based; summary of the method: as §2
# PBMC [18] = experiment: Immunomodulatory activity in human PBMC assessed as induction of IL1-beta at 50 ug/ml after 24 hrs; format: functional, cell-based; summary of the method: as §2
# Homo sapiens [19] = species: Homo sapiens; experiment: Immunostimulatory activity in human pDC assessed as induction of IP10 at 100 ug/ml after 24 hrs; format: functional; summary of the method: as §1
# Homo sapiens [20] = species: Homo sapiens; experiment: Immunostimulatory activity in human pDC assessed as induction of IL6 at 100 ug/ml after 24 hrs; format: functional; summary of the method: as §1
# Homo sapiens [21] = species: Homo sapiens; experiment: Immunostimulatory activity in human mDC assessed as induction of IFNalpha at 100 ug/ml after 24 hrs; format: functional
# Summary of the method: (§3)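 Human mDCs isolated from PBMCs by CD19+ B-cell depletion then BDCA1 positive selection; plated at 1 × 10^6 cells/mL, compounds in PBS, 37 °C for 24 h; supernatant cytokines by human Luminex multiplex. Representative of four independent experiments.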
# Homo sapiens [22] = species: Homo sapiens; experiment: Immunostimulatory activity in human mDC assessed as induction of IP10 at 100 ug/ml after 24 hrs; format: functional; summary of the method: as §3
# Homo sapiens [23] = species: Homo sapiens; experiment: Immunostimulatory activity in human mDC assessed as induction of IL12 at 100 ug/ml after 24 hrs; format: functional; summary of the method: as §3
# Homo sapiens [24] = species: Homo sapiens; experiment: Immunostimulatory activity in human mDC assessed as induction of IL6 at 100 ug/ml after 24 hrs; format: functional; summary of the method: as §3
# Homo sapiens [25] = species: Homo sapiens; experiment: Immunostimulatory activity in human mDC assessed as induction of TNFalpha at 100 ug/ml after 24 hrs; format: functional; summary of the method: as §3
# Mus musculus = experiment: Immunomodulatory activity in C57BL/6 mouse assessed as induction of IL12 release at 25 mg/kg, sc after 2 hrs by ELISA; format: functional, organism-based; parameters: dose 25 mg/kg
# Summary of the method: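 Female C57BL/6 wild-type mice, 5–8 weeks old, n=3; compounds given subcutaneously at 10 or 25 mg/kg. Retro-orbital blood at 2 h; serum cytokines by mouse Luminex multiplex or IL-12 ELISA.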
smiles,measurement,setting,value
Nc1ccn([C@@H]2O[C@H](COP(=O)(S)O[C@H]3[C@@H](O)[C@H](n4cnc5c(N)ncnc54)O[C@@H]3COP(=O)(S)O[C@H]3[C@@H](O)[C@H](n4ccc5c(=O)[nH]c(N)nc54)O[C@@H]3COP(=O)(S)O[C@H]3[C@@H](O)[C@H](n4ccc(=O)[nH]c4=O)O[C@@H]3COP(=O)(S)O[C@H]3[C@@H](O)[C@H](n4ccc5c(=O)[nH]c(N)nc54)O[C@@H]3COP(=O)(S)O[C@H]3[C@@H](O)[C@H](n4cnc5c(N)ncnc54)O[C@@H]3COP(=O)(S)O[C@H]3[C@@H](O)[C@H](n4cnc5c(N)ncnc54)O[C@@H]3CO)[C@@H](OP(=O)(S)OC[C@H]3O[C@@H](n4ccc5c(=O)[nH]c(N)nc54)[C@H](O)[C@@H]3OP(=O)(S)OC[C@H]3O[C@@H](n4ccc(N)nc4=O)[C@H](O)[C@@H]3OP(=O)(S)OC[C@H]3O[C@@H](n4ccc(=O)[nH]c4=O)[C@H](O)[C@@H]3OP(=O)(S)OC[C@H]3O[C@@H](n4ccc(=O)[nH]c4=O)[C@H](O)[C@@H]3OP(=O)(S)OCC(O)COP(=O)(S)O[C@H]3[C@@H](O)[C@H](n4ccc(=O)[nH]c4=O)O[C@@H]3COP(=O)(S)O[C@H]3[C@@H](O)[C@H](n4ccc(=O)[nH]c4=O)O[C@@H]3COP(=O)(S)O[C@H]3[C@@H](O)[C@H](n4ccc(N)nc4=O)O[C@@H]3COP(=O)(S)O[C@H]3[C@@H](O)[C@H](n4ccc5c(=O)[nH]c(N)nc54)O[C@@H]3COP(=O)(S)O[C@H]3[C@@H](O)[C@H](n4ccc(N)nc4=O)O[C@@H]3COP(=O)(S)O[C@H]3[C@@H](O)[C@H](n4cnc5c(N)ncnc54)O[C@@H]3COP(=O)(S)O[C@H]3[C@@H](O)[C@H](n4ccc5c(=O)[nH]c(N)nc54)O[C@@H]3COP(=O)(S)O[C@H]3[C@@H](O)[C@H](n4ccc(=O)[nH]c4=O)O[C@@H]3COP(=O)(S)O[C@H]3[C@@H](O)[C@H](n4ccc5c(=O)[nH]c(N)nc54)O[C@@H]3COP(=O)(S)O[C@H]3[C@@H](O)[C@H](n4cnc5c(N)ncnc54)O[C@@H]3COP(=O)(S)O[C@H]3[C@@H](O)[C@H](n4cnc5c(N)ncnc54)O[C@@H]3CO)[C@H]2O)c(=O)n1 (stereo partly specified),remaining at 10 min,[1],87%
same,fold change (FC),[2],0.7
same,Activity,Homo sapiens [3],Active
same,Activity,PBMC [4],Dose-dependent effect
same,Activity,PBMC [5],Dose-dependent effect
same,Activity,PBMC [6],Dose-dependent effect
same,Activity,PBMC [7],Dose-dependent effect
same,Activity,PBMC [8],Dose-dependent effect
same,Activity,PBMC [9],Dose-dependent effect
same,Activity,PBMC [10],316 pg/mL
same,Activity,PBMC [11],57 pg/mL
same,Activity,PBMC [12],209 pg/mL
same,Activity,PBMC [13],2540 pg/mL
same,Activity,PBMC [14],6230 pg/mL
same,Activity,PBMC [15],629 pg/mL
same,Activity,PBMC [16],51500 pg/mL
same,Activity,PBMC [17],1300 pg/mL
same,Activity,PBMC [18],105 pg/mL
same,Activity,Homo sapiens [19],Active
same,Activity,Homo sapiens [20],Active
same,Activity,Homo sapiens [21],Active
same,Activity,Homo sapiens [22],Active
same,Activity,Homo sapiens [23],Active
same,Activity,Homo sapiens [24],Active
same,Activity,Homo sapiens [25],Active
same,Activity,Mus musculus,Active
